Measurements as given in ChEMBL document CHEMBL1132938, “Novel synthetic oleanane and ursane triterpenoids with various enone functionalities in ring A as inhibitors of nitric oxide production in mouse macrophages” (J Med Chem, 2000).

Assays:
Format in all cases: functional
Mus musculus [1] = species on record: Mus musculus; assay: (§1) Percent inhibition of nitric oxide production induced by IFN-uM concentration
Mus musculus [2] = species on record: Mus musculus; assay: as §1; parameters: concentration or dose not given beside the values
Mus musculus [3] = species on record: Mus musculus; assay: 50 percent inhibitory concentration of compound to inhibit nitric oxide production induced by IFN-gamma in mouse macrophages
Outline: (§2)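 Peritoneal macrophages from female CD-1 mice (5-10 weeks old) were harvested 4 days after ip injection of 2 mL 4% thioglycollate. Cells were seeded at 2×10^5/well and incubated 48 h with 20 ng/mL recombinant mouse IFN-γ, with or without compound (DMSO, final ≤0.1%). Compounds were tested over 0.1 pM–1 μM (10-fold) or 0.01–40 μM (4-fold). Nitrite in the supernatant was measured by Griess reagent at 550 nm against a sodium nitrite standard, in triplicate. Values are the average of two experiments.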

Mus musculus [4] = species on record: Mus musculus; assay: 50 percent inhibitory concentration of compound to inhibit nitric oxide production induced by IFN-gamma in mouse macrophages (Not active below 10 uM); outline: as §2
Mus musculus [5] = species on record: Mus musculus; assay: 50 percent inhibitory concentration of compound to inhibit nitric oxide production induced by IFN-gamma in mouse macrophages (Toxic above 10 uM); outline: as §2
Mus musculus [6] = species on record: Mus musculus; assay: 50 percent inhibitory concentration of compound to inhibit nitric oxide production induced by IFN-gamma in mouse macrophages (Not active below 1 uM); outline: as §2
Mus musculus [7] = species on record: Mus musculus; assay: 50 percent inhibitory concentration of compound to inhibit nitric oxide production induced by IFN-gamma in mouse macrophages (Toxic above 1 uM); outline: as §2
Mus musculus [8] = species on record: Mus musculus; assay: 50 percent inhibitory concentration of compound to inhibit nitric oxide production induced by IFN-uM); outline: as §2

| Structure (SMILES) | Inhibition (Mus musculus [2]) [%] | other results |
| --- | --- | --- |
| CC(=O)OC[C@]12CCC(C)(C)CC1C(=O)[C@](C)([C@]1(C)CC[C@H]3C(C)(C)[C@@H](OC(C)=O)CC[C@]3(C)[C@H]1CC=O)CC2 (some centres undefined) | – | Inhibition (Mus musculus [1]): 52% |
| CC1(C)CC[C@@]23CC[C@]4(C)[C@@](OC2O)(C3C1)[C@@H](O)C[C@@H]1[C@@]2(C)CC[C@H](O)C(C)(C)[C@@H]2CC[C@]14C (some centres undefined) | 21 | – |
| COC(=O)C12CCC(C)(C)CC1[C@H]1C(=O)C[C@@H]3[C@@]4(C)CC[C@H](OC(C)=O)C(C)(C)[C@@H]4CC[C@@]3(C)[C@]1(C)CC2 (some centres undefined) | 0 | – |
| C=C(C)[C@@H]1CC[C@]2(C)[C@H](CC=C3C4[C@@H](C)[C@H](C)CC[C@]4(C(=O)O)CC[C@]32C)[C@@]1(C)CCC(=O)O (some centres undefined) | 10 | – |
| COC(=O)C12CCC(C)(C)CC1[C@H]1C(=O)C[C@@H]3[C@@]4(C)CC[C@H](O)C(C)(C)[C@@H]4CC[C@@]3(C)[C@]1(C)CC2 (some centres undefined) | 0 | – |
| CC(=O)OC[C@]12CCC(C)(C)CC1C(O)[C@](C)([C@]1(C)CC[C@H]3C(C)(C)[C@@H](OC(C)=O)CC[C@]3(C)[C@H]1CCO)CC2 (some centres undefined) | 12 | – |
| CC(C)C1=C2CC[C@]3(C)[C@H](CC=C4C5CC(C)(C)CCC5(C(=O)O)CC[C@]43C)[C@@]2(C)CC1 (some centres undefined) | 0 | – |
| CC(=O)OC[C@]12CCC(C)(C)CC1C(=O)[C@](C)([C@]1(C)CC[C@H]3C(C)(C)[C@@H](OC(C)=O)CC[C@]3(C)[C@H]1CC(=O)O)CC2 (some centres undefined) | 52 | – |
| COC(=O)[C@]12CC[C@@H](C)[C@H](C)C1C1=CC[C@@H]3[C@@]4(C)C=C(C#N)C(=O)C(C)(C)[C@@H]4CC[C@@]3(C)[C@]1(C)CC2 (some centres undefined) | – | IC50 (Mus musculus [3]): 5.1 µM |
| C[C@@H]1CCC2(CO)CC[C@]3(C)C(=CC[C@@H]4[C@@]5(C)CC[C@H](O)C(C)(C)[C@@H]5CC[C@]43C)C2[C@H]1C (some centres undefined) | 8 | – |
| C[C@@H]1CC[C@]2(C(=O)O)CC[C@]3(C)C(=CC[C@@H]4[C@@]5(C)C=CC(=O)C(C)(C)[C@@H]5CC[C@]43C)C2[C@H]1C (some centres undefined) | 41 | IC50 (Mus musculus [3]): 13 µM |
| C[C@@H]1CCC2(C(=O)O)CC[C@]3(C)C(=CC[C@@H]4[C@@]5(C)CC[C@H](O)C(C)(C)[C@@H]5CC[C@]43C)C2[C@H]1C (some centres undefined) | 0 | IC50 (Mus musculus [4]): Not active below 10 uM; IC50 (Mus musculus [5]): Not active below 10 uM |
| C[C@@H]1CCC2(C(=O)O)CC[C@]3(C)C(=CC[C@@H]4[C@@]5(C)CC[C@@H](O)C(C)(C)[C@@H]5CC[C@]43C)C2[C@H]1C (some centres undefined) | 48 | – |
| CC(=O)OCC12CCC(C)(C)CC1[C@H]1[C@H](OC(C)=O)C[C@@H]3[C@@]4(C)CC[C@H](OC(C)=O)C(C)(C)[C@@H]4CC[C@@]3(C)[C@]1(C)CC2 (some centres undefined) | 0 | – |
| CC1(C)CC[C@]2(C(=O)O)CC[C@@](C)([C@]3(C)CC[C@H]4C(C)(C)C(=O)CC[C@]4(C)[C@H]3CC(=O)O)C(=O)C2C1 (some centres undefined) | 28 | – |
| COC(=O)C12CCC(C)(C)CC1[C@]13O[C@H]1C[C@@H]1[C@@]4(C)CC[C@H](OC(C)=O)C(C)(C)[C@@H]4CC[C@@]1(C)[C@]3(C)CC2 (some centres undefined) | 0 | – |
| CC1(C)CCC2(C=O)CC[C@]3(C)[C@H](C(=O)C[C@@H]4[C@@]5(C)CCC(=O)C(C)(C)[C@@H]5CC[C@]43C)C2C1 (some centres undefined) | 38 | – |
| CC1(C)CCC2(CO)CC[C@]3(C)C(=CC[C@@H]4[C@@]5(C)CC[C@H](O)C(C)(C)[C@@H]5CC[C@]43C)C2C1 (some centres undefined) | 0 | – |
| COC(=O)C12CC[C@@H](C)[C@H](C)C1C1=CC[C@@H]3[C@@]4(C)CCC(=O)C(C)(C)[C@@H]4CC[C@@]3(C)[C@]1(C)CC2 (some centres undefined) | 16 | – |
| CC1(C)CC[C@]2(C(=O)O)CC[C@]3(C)C(=CC[C@@H]4[C@@]5(C)C=C(C=O)C(=O)C(C)(C)[C@@H]5CC[C@]43C)C2C1 (some centres undefined) | – | IC50 (Mus musculus [6]): Not active below 1 uM; IC50 (Mus musculus [7]): Not active below 1 uM |
| CC(=O)O[C@H]1CC[C@]2(C)[C@H]3CC=C4[C@@H]5CC(C)(C)CC[C@]5(C(=O)O)CC[C@@]4(C)[C@]3(C)CC[C@H]2C1(C)C [ACETYL OLEANOLIC ACID] | 0 | – |
| COC(=O)C12CCC(C)(C)CC1C1=CC[C@@H]3[C@@]4(C)C=CC(=O)C(C)(C)[C@@H]4CC[C@@]3(C)[C@]1(C)CC2 (some centres undefined) | 19 | IC50 (Mus musculus [3]): 31 µM |

| Structure (SMILES) | Inhibition (Mus musculus [2]) [%] | other results |
| --- | --- | --- |
| COC(=O)C12CC[C@@H](C)[C@H](C)C1C1=CC[C@@H]3[C@@]4(C)CC[C@H](O)C(C)(C)[C@@H]4CC[C@@]3(C)[C@]1(C)CC2 (some centres undefined) | 0 | – |
| CC1(C)CC[C@@]23CC[C@]4(C)[C@](OC2=O)(C(=O)C[C@@H]2[C@@]5(C)CCC(=O)C(C)(C)[C@@H]5CC[C@]24C)C3C1 (some centres undefined) | 0 | – |
| C=C(C)[C@@H]1CC[C@]2(C)[C@H](CC=C3C4[C@@H](C)[C@H](C)CC[C@]4(C(=O)O)CC[C@]32C)[C@@]1(C)CCC#N (some centres undefined) | 39 | – |
| CC1(C)CC[C@]2(C(=O)O)CC[C@]3(C)C(=CC[C@@H]4[C@@]5(C)C=CC(=O)C=C5CC[C@]43C)C2C1 (some centres undefined) | – | IC50 (Mus musculus [3]): 13 µM |
| COC(=O)C12CCC(C)(C)CC1[C@H]1[C@@H](O)C[C@@H]3[C@@]4(C)CC[C@H](OC(C)=O)C(C)(C)[C@@H]4CC[C@@]3(C)[C@]1(C)CC2 (some centres undefined) | 0 | – |
| CC1(C)CC[C@]2(C(=O)O)CC[C@]3(C)C(=CC[C@@H]4[C@@]5(C)CC[C@H](O)C(C)(C)[C@@H]5CC[C@]43C)[C@@H]2C1 [OLEANOLIC_ACID] | 38 | – |
| CC1(C)CCC2(C(=O)O)CC[C@]3(C)C(=CC[C@@H]4[C@@]5(C)CC=CC(C)(C)[C@@H]5CC[C@]43C)C2C1 (some centres undefined) | 0 | – |
| CC1(C)CC[C@]2(C(=O)O)CC[C@]3(C)C(=CC[C@@H]4[C@@]5(C)CCC(=O)C(C)(C)[C@@H]5CC[C@]43C)[C@@H]2C1 [OLEANONIC ACID] | 16 | – |
| CC1(C)CCC2(CO)CC[C@]3(C)[C@@H](C2C1)[C@@H](O)C[C@@H]1[C@@]2(C)CC[C@H](O)C(C)(C)[C@@H]2CC[C@]13C (some centres undefined) | 48 | – |
| CC1(C)CCC2(C=O)CC[C@]3(C)C(=CC[C@@H]4[C@@]5(C)CCC(=O)C(C)(C)[C@@H]5CC[C@]43C)C2C1 (some centres undefined) | 11 | – |
| COC(=O)C12CC[C@@H](C)[C@H](C)C1C1=CC[C@@H]3[C@@]4(C)C=CC(=O)C(C)(C)[C@@H]4CC[C@@]3(C)[C@]1(C)CC2 (some centres undefined) | 0 | – |
| COC(=O)C12CCC(C)(C)CC1C1=CC[C@@H]3[C@@]4(C)CC[C@H](OC(C)=O)C(C)(C)[C@@H]4CC[C@@]3(C)[C@]1(C)CC2 (some centres undefined) | 10 | – |
| COC(=O)[C@]12CCC(C)(C)CC1C1=CC[C@@H]3[C@@]4(C)C=C(C=O)C(=O)C(C)(C)[C@@H]4CC[C@@]3(C)[C@]1(C)CC2 (some centres undefined) | – | IC50 (Mus musculus [6]): Not active below 1 uM; IC50 (Mus musculus [8]): Not active below 1 uM |
| C[C@@H]1CC[C@]2(C(=O)O)CC[C@]3(C)C(=CC[C@@H]4[C@@]5(C)C=C(C#N)C(=O)C(C)(C)[C@@H]5CC[C@]43C)C2[C@H]1C (some centres undefined) | – | IC50 (Mus musculus [3]): 6.2 µM |
| CC1(C)CCC2(C(=O)O)CC[C@]3(C)C(=C2C1)C=C[C@@H]1[C@@]2(C)CCC(=O)C(C)(C)[C@@H]2CC[C@]13C (some centres undefined) | 47 | – |
| C[C@]12CCC(=O)C=C1CC[C@@H]1[C@@H]2[C@@H](O)C[C@@]2(C)[C@H]1CC[C@]2(O)C(=O)CO [HYDROCORTISONE] | 80 | – |
| COC(=O)C12CC[C@@H](C)[C@H](C)C1C1=CC[C@@H]3[C@@]4(C)CC[C@H](OC(C)=O)C(C)(C)[C@@H]4CC[C@@]3(C)[C@]1(C)CC2 (some centres undefined) | 15 | – |
| COC(=O)[C@]12CCC(C)(C)CC1C1=CC[C@@H]3[C@@]4(C)C=CC(=O)C=C4CC[C@@]3(C)[C@]1(C)CC2 (some centres undefined) | – | IC50 (Mus musculus [3]): > 40 µM |
| C=C(C)[C@@H]1CC[C@]2(C)[C@H](CC=C3C4[C@@H](C)[C@H](C)CC[C@]4(C(=O)O)CC[C@]32C)[C@@]1(C)CCC=O (some centres undefined) | 55 | – |
| COC(=O)C12CCC(C)(C)CC1C1=CC[C@@H]3[C@@]4(C)CCC(=O)NC(C)(C)[C@@H]4CC[C@@]3(C)[C@]1(C)CC2 (some centres undefined) | 0 | – |
| COC(=O)[C@]12CCC(C)(C)C[C@H]1C1=CC[C@@H]3[C@@]4(C)CC[C@H](O)C(C)(C)[C@@H]4CC[C@@]3(C)[C@]1(C)CC2 [METHYL OLEANOLATE] | 0 | – |
